Measured values reported in ChEMBL document CHEMBL1148788 (J Med Chem, 2007).
Values joined by “and” are separate entries in the source; they are usually repeats but may differ in a detail not shown here. Equal values may be shown once. Active and inactive are the calls of the source. No cut-off for these calls is given here.

What was measured:
[1] = biological target: T1, Neuronal acetylcholine receptor subunit alpha-7 (Homo sapiens, UniProt P36544); test: Antagonist activity at human alpha-7 nAChR in tsA201 cells coexpressed with Ric3 by FMP assay; format: functional, cell-based
Target sequence in this assay (P36544 whole entry): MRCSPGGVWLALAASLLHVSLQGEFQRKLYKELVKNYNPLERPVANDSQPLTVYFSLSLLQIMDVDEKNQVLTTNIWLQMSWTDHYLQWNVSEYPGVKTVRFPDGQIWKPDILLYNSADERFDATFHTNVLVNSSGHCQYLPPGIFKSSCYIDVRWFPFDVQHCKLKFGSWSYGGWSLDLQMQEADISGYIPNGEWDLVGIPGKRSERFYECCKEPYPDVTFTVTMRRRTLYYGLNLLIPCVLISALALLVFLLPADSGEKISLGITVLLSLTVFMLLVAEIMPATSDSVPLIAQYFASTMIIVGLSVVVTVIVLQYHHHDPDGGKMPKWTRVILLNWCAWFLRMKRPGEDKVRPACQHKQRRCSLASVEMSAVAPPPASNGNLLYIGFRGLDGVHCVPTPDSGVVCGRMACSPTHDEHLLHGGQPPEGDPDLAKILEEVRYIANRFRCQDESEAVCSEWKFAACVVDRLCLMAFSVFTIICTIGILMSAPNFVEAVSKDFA

[2] = biological target: T1, Neuronal acetylcholine receptor subunit alpha-7; test: Displacement of [3H]methyllycaconitine from chimeric alpha7nAChR/5HT3A in tsA201 cells; format: cell-based
Target sequence in this assay (P36544 23-502 limits assumed): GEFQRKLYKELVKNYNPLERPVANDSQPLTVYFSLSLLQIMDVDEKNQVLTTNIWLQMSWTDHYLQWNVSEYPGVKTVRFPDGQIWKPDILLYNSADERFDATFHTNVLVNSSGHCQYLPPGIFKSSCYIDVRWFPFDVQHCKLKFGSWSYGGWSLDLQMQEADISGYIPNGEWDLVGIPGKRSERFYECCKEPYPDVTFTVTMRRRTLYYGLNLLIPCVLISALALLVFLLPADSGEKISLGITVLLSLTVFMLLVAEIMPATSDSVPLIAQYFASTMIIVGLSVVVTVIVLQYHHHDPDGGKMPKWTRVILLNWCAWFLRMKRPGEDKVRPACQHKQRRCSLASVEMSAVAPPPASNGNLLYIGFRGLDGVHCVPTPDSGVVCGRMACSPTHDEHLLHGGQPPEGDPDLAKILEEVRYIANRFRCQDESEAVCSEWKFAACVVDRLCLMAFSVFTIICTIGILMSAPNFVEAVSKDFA

[3] = biological target: T1, Neuronal acetylcholine receptor subunit alpha-7; test: Displacement of [3H]methyllycaconitine from alpha7 nAChR in tsA201 cells co-expressed with Ric3; format: cell-based
Target sequence in this assay (P36544 whole entry): as the sequence (P36544 whole entry) above

[4] = test system: tsA201; test: Displacement of [3H]methyllycaconitine from chimeric alpha-7nAChR W55A/Y195A mutant /5HT3A receptor in tsA201 cells; format: cell-based; conditions: Homo sapiens
Procedure, shortened: (§1)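 tsA-201 cells transiently transfected with 4 µg WT or mutant α7/5-HT3A chimera and assayed 2 days later. Membranes washed twice at 50000g in 50 mM Tris-HCl pH 7.2. Incubated with 0.5 nM [3H]MLA and compound for 2.5 h at room temperature with shaking; nonspecific binding with 5 mM (S)-nicotine. PEI-soaked GF/C filtration, scintillation counting. Ki derived; duplicate, 3–7 experiments.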

[5] = biological target: T1, Neuronal acetylcholine receptor subunit alpha-7
Target sequence in this assay (P36544 whole entry): as above

[6] = Displacement of [3H]methyllycaconitine from chimeric alpha-7nAChR D197A mutant/5HT3A receptor in tsA201 cells; format: cell-based, Homo sapiens; procedure, shortened: as §1
[7] = biological target: T2, 5-hydroxytryptamine receptor 3A (Homo sapiens, UniProt P46098); test: Displacement of [3H]GR65630 from human 5HT3A receptor in HEK293 cells; format: cell-based
T2 sequence (P46098 whole entry): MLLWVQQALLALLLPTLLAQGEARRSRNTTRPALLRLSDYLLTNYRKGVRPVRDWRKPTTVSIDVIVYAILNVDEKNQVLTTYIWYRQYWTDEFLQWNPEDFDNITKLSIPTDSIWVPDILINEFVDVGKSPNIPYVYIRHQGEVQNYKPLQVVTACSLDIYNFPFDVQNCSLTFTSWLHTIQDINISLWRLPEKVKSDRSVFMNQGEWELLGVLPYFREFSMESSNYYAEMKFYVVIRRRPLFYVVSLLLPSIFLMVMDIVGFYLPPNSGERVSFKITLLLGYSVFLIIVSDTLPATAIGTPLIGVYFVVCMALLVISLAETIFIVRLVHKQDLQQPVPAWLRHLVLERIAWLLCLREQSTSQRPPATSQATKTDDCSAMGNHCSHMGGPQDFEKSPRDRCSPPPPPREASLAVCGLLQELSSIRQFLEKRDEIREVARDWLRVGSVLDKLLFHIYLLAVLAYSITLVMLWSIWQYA

[8] = biological target: Neuronal acetylcholine receptor; alpha3/beta4 (Rattus norvegicus, UniProt P04757+P12392); test: Displacement of [3H]epibatidine from recombinant rat alpha-3-beta-4 nAChr in HEK293 cell line; format: cell-based
[9] = Antagonist activity at human alpha-7 nAChR Y195A mutant coexpressed with human Ric3 in tsA201 cells by FMP assay; format: functional, cell-based
[10] = Displacement of [3H]methyllycaconitine from chimeric alpha-7nAChR Y168A mutant/5HT3A receptor in tsA201 cells; format: cell-based, Homo sapiens; procedure, shortened: as §1
[11] = Displacement of [3H]methyllycaconitine from chimeric alpha7nAChR R79A mutant/5HT3A receptor R79A mutant in tsA201 cells; format: cell-based, Homo sapiens; procedure, shortened: as §1

Chain of Neuronal acetylcholine receptor; alpha3/beta4 (P04757 whole entry): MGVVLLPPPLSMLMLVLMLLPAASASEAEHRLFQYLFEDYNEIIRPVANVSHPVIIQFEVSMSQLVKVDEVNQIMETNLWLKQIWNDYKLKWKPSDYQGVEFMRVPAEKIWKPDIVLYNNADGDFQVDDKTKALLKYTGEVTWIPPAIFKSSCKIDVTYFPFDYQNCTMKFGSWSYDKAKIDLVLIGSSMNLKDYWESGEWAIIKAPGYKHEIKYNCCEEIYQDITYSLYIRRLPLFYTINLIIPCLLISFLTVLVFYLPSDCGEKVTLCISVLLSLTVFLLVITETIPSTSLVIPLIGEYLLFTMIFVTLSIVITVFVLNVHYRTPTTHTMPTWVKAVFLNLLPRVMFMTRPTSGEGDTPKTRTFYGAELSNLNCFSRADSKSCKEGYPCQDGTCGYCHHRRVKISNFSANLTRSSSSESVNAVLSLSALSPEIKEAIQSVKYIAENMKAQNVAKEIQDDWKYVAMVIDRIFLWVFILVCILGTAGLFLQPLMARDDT
Chain of Neuronal acetylcholine receptor; alpha3/beta4 (P12392 whole entry): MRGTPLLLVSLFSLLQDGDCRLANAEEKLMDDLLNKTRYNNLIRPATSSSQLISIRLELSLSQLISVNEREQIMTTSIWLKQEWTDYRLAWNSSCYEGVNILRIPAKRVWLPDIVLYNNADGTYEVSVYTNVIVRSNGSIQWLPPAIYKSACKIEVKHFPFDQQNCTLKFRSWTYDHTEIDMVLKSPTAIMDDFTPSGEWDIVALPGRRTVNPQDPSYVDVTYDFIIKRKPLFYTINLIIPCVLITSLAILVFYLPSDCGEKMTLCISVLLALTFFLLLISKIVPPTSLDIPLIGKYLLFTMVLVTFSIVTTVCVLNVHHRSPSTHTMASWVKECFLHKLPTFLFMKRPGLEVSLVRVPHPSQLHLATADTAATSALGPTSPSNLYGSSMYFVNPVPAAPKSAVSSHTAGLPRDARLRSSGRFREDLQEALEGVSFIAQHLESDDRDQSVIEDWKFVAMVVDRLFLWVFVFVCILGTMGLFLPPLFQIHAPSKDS

With O=[N+]([O-])c1ccc(C[N+]23CC[C@@H]4[C@@H]5[C@@H]6[C@@H](OCC=C(C2)[C@@H]6C[C@@H]43)N2c3ccccc3[C@@]34CC[N+]6(Cc7ccc([N+](=O)[O-])cc7)CC7=CCO[C@H]([C@@H]([C@H]23)[C@H]7C[C@@H]46)N5c2ccccc2)cc1.[Br-].[Br-] (some centres undefined) the IC50 ([1]; read-out: IC50) was 370 nM, the IC50 ([1]; read-out: pIC50 (converted)) was 372 nM and the Ki [2] was 18 nM. For the same molecule, the pKi [2] was 7.74, the Ki ([3]; read-out: Ki) was 29 nM and the Ki ([3]; read-out: pKi (converted)) was 31.6 nM. The Activity [4] was “inactive”, the IC50 [5] was 360 nM and 363 nM and the Ki [6] was 31 nM. It also gave a pKi [6] of 7.51, a Ki [7] of 23000 nM and a Ki [8] of over 100000 nM. It also gave a pKi ([8]; hek293) of under 4, an IC50 ([9]; read-out: IC50) of 25000 nM and an IC50 ([9]; read-out: pIC50 (converted)) of 25100 nM. It also gave a Ki [10] of 34 nM, a pKi [10] of 7.47 and a Ki [11] of 32 nM. The pKi [11] was 7.5.
